According to ChEMBL document CHEMBL4433210, “Synthesis and Evaluation of Bifunctional Aminothiazoles as Antiretrovirals Targeting the HIV-1 Nucleocapsid Protein” (ACS Med Chem Lett, 2019):
Activity calls are given as the source filed them.

What was measured:
[1] = test system: Human immunodeficiency virus 1; test: Antiviral activity against wild-type HIV1 NL4-3 infected in human TZM-bl cells treated with compound assessed as reduction in viral replication after 48 hrs by bright Glo-luciferase reporter gene assay based monocycle assay; conditions: Human immunodeficiency virus 1, NL4-3
[2] = test system: Human immunodeficiency virus 1; test: Antiviral activity against wild type HIV1 NL4-3 infected in human TZM-bl cells assessed as reduction in viral replication after 48 hrs by bright Glo-luciferase reporter gene assay based BiCycle assay; format: functional, organism-based; conditions: Human immunodeficiency virus 1, NL4-3, TZM-bl
Procedure, shortened: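 BiCycle format: MT-2 cells infected with wild-type NL4-3 in the presence of compound dilutions. Virus produced in this first round was then quantified by infecting TZM-bl cells. IC50 was derived from the dose-response data.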

[3] = Inhibition of synthesized Nucleocapsid protein (11 to 55 residues) assessed as reduction in NC-induced cTAR DNA destabilization pre-treated with cTAR and Nucleocapsid (11-55) for 15 mins followed by compound addition at 10 uM by spectroflurometry relative to control
Procedure, shortened: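 NC chaperone inhibition assay: fluorescence monitoring of NC-induced destabilization of cTAR DNA labelled with Alexa488 at the 5′ end and Dabcyl quencher at the 3′ end. Compound is tested at 10 μM.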

[4] = test system: Human immunodeficiency virus 1; test: (§1) Antiviral activity against HIV1 7401 harboring nucleoside reverse transcriptase M41L/E44D/D67N/T69D/M184V/L210W/T215Y mutant infected in human TZM-bl cells infected with supernatants from virus-infected human MT2 cells treated with compound for 72 hrs assessed as reduction in viral replication after 48 hrs by bright Glo-luciferase reporter gene assay; format: functional, organism-based; conditions: Human immunodeficiency virus 1, 7401
Procedure, shortened: (§2)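 BiCycle assay: MT-2 cells infected with a drug-resistant HIV-1 strain in the presence of compound dilutions. Virus produced in this first round is then measured by infecting TZM-bl cells. The readout is IC50.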

[5] = test system: Human immunodeficiency virus 1; test: Selectivity ratio of IC50 for HIV1 7400 harboring nucleoside reverse transcriptase M41L/D67N/M184V/L210W/T215Y mutant infected in human MT2 cells to IC50 for HIV1 NL4-3 infected in human MT2 cells; format: functional
Procedure, shortened: (§3)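 Fold change is the IC50 against the resistant strain divided by the IC50 against the wild-type NL4–3 reference. Both IC50 values come from the BiCycle assay (MT-2 infection, then TZM-bl readout of progeny virus).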

[6] = test system: Human immunodeficiency virus 1; test: Selectivity ratio of IC50 for HIV1 11845 harboring integrase 140S/148H double mutant mutant infected in human MT2 cells to IC50 for HIV1 NL4-3 infected in human MT2 cells; format: functional
Procedure, shortened: as §3

[7] = test system: Human immunodeficiency virus 1; test: Selectivity ratio of IC50 for HIV1 12465 harboring protease M46I/I54V/Q58E/T74P/V82L/L90M mutant infected in human MT2 cells to IC50 for HIV1 NL4-3 infected in human MT2 cells; format: functional
Procedure, shortened: as §3

[8] = test system: Human immunodeficiency virus 1; test: as §1, with “7400” for “7401”, “M41L/D67N/M184V/L210W/T215Y” for “M41L/E44D/D67N/T69D/M184V/L210W/T215Y”; format: functional, organism-based; conditions: Human immunodeficiency virus 1, 7400
Procedure, shortened: as §2

[9] = test system: Human immunodeficiency virus 1; test: as §1, with “12231” for “7401”, “non-nucleoside” for “nucleoside”, “103N/179F/181C” for “M41L/E44D/D67N/T69D/M184V/L210W/T215Y”; format: functional, organism-based; conditions: Human immunodeficiency virus 1, 12231
Procedure, shortened: as §2

[10] = Cytotoxicity against human PBMC cells assessed as reduction in cell viability after 7 days by MTS assay; format: cell-based; conditions: read-out: TD50
Procedure, shortened: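 Cytotoxicity in peripheral blood mononuclear cells by MTS assay, giving TD50. Only compounds that met the BiCycle IC50 ≤ 5 μM criterion and were positive in the NC inhibition assay were tested.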

[11] = Selectivity index, ratio of TD50 for cytotoxicity aginst human PBMC cells to IC50 for antiviral activity against wild type HIV1 NL4-3 infected in human TZM-bl cells assessed as reduction in viral replication after 48 hrs by bright Glo-luciferase reporter gene assay based BiCycle assay; format: toxicity, cell-based; conditions: read-out: Selectivity Index
Procedure, shortened: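 SI calculated as TD50 from the PBMC MTS assay divided by IC50 from the BiCycle antiviral assay (MT-2 infection followed by TZM-bl read-out).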

[12] = test system: Human immunodeficiency virus 1; test: as §1, with “12229” for “7401”, “non-nucleoside” for “nucleoside”, “L100I/K103N/H221Y” for “M41L/E44D/D67N/T69D/M184V/L210W/T215Y”; format: functional, organism-based; conditions: Human immunodeficiency virus 1, 12229
Procedure, shortened: as §2

[13] = test system: Human immunodeficiency virus 1; test: as §1, with “11845” for “7401”, “integrase 140S/148H double” for “nucleoside reverse transcriptase M41L/E44D/D67N/T69D/M184V/L210W/T215Y”; format: functional, organism-based; conditions: Human immunodeficiency virus 1, 11845
Procedure, shortened: as §2

[14] = test system: Human immunodeficiency virus 1; test: as §1, with “12465” for “7401”, “protease M46I/I54V/Q58E/T74P/V82L/L90M” for “nucleoside reverse transcriptase M41L/E44D/D67N/T69D/M184V/L210W/T215Y”; format: functional, organism-based; conditions: Human immunodeficiency virus 1, 12465
Procedure, shortened: as §2

[15] = test system: Human immunodeficiency virus 1; test: Selectivity ratio of IC50 for HIV1 12229 harboring non-nucleoside reverse transcriptase L100I/K103N/H221Y mutant infected in human MT2 cells to IC50 for HIV1 NL4-3 infected in human MT2 cells; format: functional
Procedure, shortened: as §3

[16] = test system: Human immunodeficiency virus 1; test: as §1, with “11808” for “7401”, “protease L10F/K20T/V32I/L33F/I54V/G73S/I84V/L89V/L90M” for “nucleoside reverse transcriptase M41L/E44D/D67N/T69D/M184V/L210W/T215Y”; format: functional, organism-based; conditions: Human immunodeficiency virus 1, 11808
Procedure, shortened: as §2

[17] = test system: Human immunodeficiency virus 1; test: Selectivity ratio of IC50 for HIV1 7401 harboring nucleoside reverse transcriptase M41L/E44D/D67N/T69D/M184V/L210W/T215Y mutant infected in human MT2 cells to IC50 for HIV1 NL4-3 infected in human MT2 cells; format: functional
Procedure, shortened: as §3

[18] = test system: Human immunodeficiency virus 1; test: Selectivity ratio of IC50 for HIV1 12231 harboring non-nucleoside reverse transcriptase 103N/179F/181C mutant infected in human MT2 cells to IC50 for HIV1 NL4-3 infected in human MT2 cells; format: functional
Procedure, shortened: as §3

[19] = test system: Human immunodeficiency virus 1; test: Selectivity ratio of IC50 for HIV1 11808 harboring protease L10F/K20T/V32I/L33F/I54V/G73S/I84V/L89V/L90M mutant infected in human MT2 cells to IC50 for HIV1 NL4-3 infected in human MT2 cells; format: functional
Procedure, shortened: as §3

[20] = test system: Human immunodeficiency virus 1; test: Antiviral activity against wild-type HIV1 NL4-3 infected infected in human MT2 cells assessed as reduction in HIV1 integrated DNA at 1 uM and measured after 30 hrs post infection by Alu-LTR PCR protocol based method; format: functional, organism-based
Procedure, shortened: (§4)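 MT-2 cells were infected with NL4-3 at MOI 0.1 and incubated with test or reference agents at 20, 5 or 1 μM. Real-time PCR measured integrated HIV-1 DNA and intracellular and extracellular genomic HIV-1 RNA at 30 h post-infection. Levels are expressed as a percentage of the no-drug control culture.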

[21] = test system: Human immunodeficiency virus 1; test: Antiviral activity against wild-type HIV1 NL4-3 infected infected in human MT2 cells assessed as reduction in HIV1 extracellular genomic RNA level at 1 uM and measured after 30 hrs post infection by TaqMan probe based RT-PCR analysis; format: functional, organism-based
Procedure, shortened: as §4

[22] = test system: Human immunodeficiency virus 1; test: Antiviral activity against wild-type HIV1 NL4-3 infected infected in human MT2 cells assessed as reduction in HIV1 intracellular genomic RNA level at 1 uM and measured after 30 hrs post infection by TaqMan probe based RT-PCR analysis; format: functional, organism-based
Procedure, shortened: as §4

Compound: Nc1nc(CCNC(=O)c2ccc(COc3ccccc3-c3csc(N)n3)cc2)cs1
- IC50 [1]: > 50 µM
- IC50 [2]: 36 µM
- inhibition [3]: 16%

Compound: Nc1nc(-c2ccc(OCc3cccc(C(=O)NCCNC(=O)c4ccc(COc5ccccc5-c5csc(N)n5)cc4)c3)cc2)cs1.O=C(O)C(F)(F)F.O=C(O)C(F)(F)F
- IC50 [4]: 1.2 µM
- Ratio IC50 [5]: 0.6
- Ratio IC50 [6]: 0.8
- Ratio IC50 [7]: 0.9
- IC50 [1]: 5 µM
- IC50 [2]: 1.3 µM
- IC50 [8]: 0.8 µM
- IC50 [9]: 0.8 µM
- CC50 at 168 h [10]: 30 µM
- selectivity ratio at 48 h [11]: 23
- IC50 [12]: 2.2 µM
- IC50 [13]: 1 µM
- IC50 [14]: 1.2 µM
- Ratio IC50 [15]: 1.7
- IC50 [16]: 2.1 µM
- Ratio IC50 [17]: 0.9
- Ratio IC50 [18]: 0.6
- Ratio IC50 [19]: 1.3
- inhibition [3]: 24%

Compound: Nc1nc(CCc2nc(-c3ccc(COc4ccccc4-c4csc(N)n4)cc3)no2)cs1
- IC50 [1]: 35 µM
- IC50 [2]: 6 µM
- inhibition [3]: inactive

Compound: Nc1ccc(NCCNC(=O)c2ccc(COc3ccccc3-c3csc(N)n3)cc2)nc1.O=C(O)C(F)(F)F.O=C(O)C(F)(F)F.O=C(O)C(F)(F)F
- IC50 [4]: 2.7 µM
- Ratio IC50 [5]: 0.4
- Ratio IC50 [6]: 0.6
- Ratio IC50 [7]: 1.6
- IC50 [1]: > 50 µM
- IC50 [2]: 3.8 µM
- IC50 [8]: 1.5 µM
- IC50 [9]: 5 µM
- CC50 at 168 h [10]: 45 µM
- selectivity ratio at 48 h [11]: 12
- IC50 [12]: 12 µM
- IC50 [13]: 2.3 µM
- IC50 [14]: 6 µM
- Ratio IC50 [15]: 3.1
- IC50 [16]: 3 µM
- Ratio IC50 [17]: 0.7
- Ratio IC50 [18]: 1.3
- Ratio IC50 [19]: 0.8
- inhibition [3]: 15%

Compound: Nc1nc(-c2ccccc2OCc2ccc(C(=O)NCCN3CCOCC3)cc2)cs1
- IC50 [1]: > 100 µM
- IC50 [2]: > 100 µM

Compound: Nc1nc(-c2ccc(C(=O)NCCCNC(=O)c3ccc(COc4ccccc4-c4csc(N)n4)cc3)cc2)cs1
- IC50 [1]: 12 µM
- IC50 [2]: 15 µM
- inhibition [3]: 15%

Compound: Cc1nnc(C(=O)NC(C)(C)c2nc(C(=O)NCc3ccc(F)cc3)c(O)c(=O)n2C)o1
- Activity [20]: Active

Compound: Cc1cc(/C=C/C#N)cc(C)c1Nc1ccnc(Nc2ccc(C#N)cc2)n1
- Activity [21]: Active
- Activity [22]: Active

Compound: Nc1nc(CC(=O)NCCNC(=O)c2ccc(COc3ccccc3-c3csc(N)n3)cc2)cs1
- IC50 [1]: > 100 µM
- IC50 [2]: > 100 µM

Compound: Nc1nc(-c2ccc(C(=O)NCCNC(=O)c3ccc(COc4ccccc4-c4csc(N)n4)cc3)cc2)cs1
- IC50 [1]: 30 µM
- IC50 [2]: 5 µM
- inhibition [3]: inactive

Compound: Nc1nc(-c2ccc(OCc3cccc(C(=O)NCCCCNC(=O)c4ccc(COc5ccccc5-c5csc(N)n5)cc4)c3)cc2)cs1
- IC50 [1]: 16 µM
- IC50 [2]: 5 µM
- CC50 at 168 h [10]: > 100 µM
- selectivity ratio at 48 h [11]: > 20
- inhibition [3]: 19%

Compound: Nc1nc(-c2ccc(OCc3cccc(C(=O)NCCNC(=O)c4ccc(COc5ccc(F)cc5-c5csc(N)n5)cc4)c3)cc2)cs1.O=C(O)C(F)(F)F.O=C(O)C(F)(F)F
- IC50 [4]: 0.6 µM
- Ratio IC50 [5]: 1
- Ratio IC50 [6]: 2.7
- Ratio IC50 [7]: 1.8
- IC50 [1]: > 50 µM
- IC50 [2]: 1.1 µM
- IC50 [8]: 1.1 µM
- IC50 [9]: 4 µM
- CC50 at 168 h [10]: > 50 µM
- selectivity ratio at 48 h [11]: > 45
- IC50 [12]: 0.9 µM
- IC50 [13]: 3 µM
- IC50 [14]: 2 µM
- Ratio IC50 [15]: 0.8
- IC50 [16]: 0.8 µM
- Ratio IC50 [17]: 0.5
- Ratio IC50 [18]: 3.6
- Ratio IC50 [19]: 0.7
- inhibition [3]: 16%

Compound: Nc1nc(-c2ccc(OCc3cccc(C(=O)N4CCN(C(=O)c5ccc(COc6ccccc6-c6csc(N)n6)cc5)CC4)c3)cc2)cs1
- IC50 [1]: > 50 µM
- IC50 [2]: 28 µM
- inhibition [3]: 15%

Compound: Nc1nc(-c2ccccc2OCc2ccc(C(=O)NCCCNc3ccc([N+](=O)[O-])cn3)cc2)cs1
- IC50 [1]: 28 µM
- IC50 [2]: 12 µM
- inhibition [3]: 21%

Compound: Nc1nc(-c2ccc(OCc3cccc(C(=O)NCCNC(=O)c4ccc(COc5ccccc5-c5coc(N)n5)cc4)c3)cc2)co1
- IC50 [1]: > 50 µM
- IC50 [2]: 6.2 µM
- inhibition [3]: 21%

Compound: Nc1nc(-c2ccc(OCc3cccc(C(=O)NCCCNC(=O)c4ccc(COc5ccccc5-c5csc(N)n5)cc4)c3)cc2)cs1
- IC50 [1]: > 50 µM
- IC50 [2]: 12 µM
- inhibition [3]: 16%

Compound: Nc1nc(-c2ccc(OCc3cccc(C(=O)NCCNC(=O)c4ccc(COc5cccc6sc(N)nc56)cc4)c3)cc2)cs1
- IC50 [1]: > 50 µM
- IC50 [2]: 37 µM
- inhibition [3]: 17%

Compound: Nc1ccc(NCCNS(=O)(=O)c2ccc(COc3ccccc3-c3csc(N)n3)cc2)nc1
- IC50 [1]: > 100 µM
- IC50 [2]: > 100 µM
